Article PMC4805780 (International Journal for Parasitology: Drugs and Drug …, 2016)
“Also recorded” adds a separate entry of the source. Where two headings read alike, the source gives them in different places.

What was measured:
HcPMT1 = target: T1, HcPMT1 (Haemonchus contortus, UniProt A0A2Z1FIB9); assay: Methyltransferase HT activity kit assay, HcPMT1 as sole enzyme; assay type: biochemical
T1 sequence (A0A2Z1FIB9 1-349): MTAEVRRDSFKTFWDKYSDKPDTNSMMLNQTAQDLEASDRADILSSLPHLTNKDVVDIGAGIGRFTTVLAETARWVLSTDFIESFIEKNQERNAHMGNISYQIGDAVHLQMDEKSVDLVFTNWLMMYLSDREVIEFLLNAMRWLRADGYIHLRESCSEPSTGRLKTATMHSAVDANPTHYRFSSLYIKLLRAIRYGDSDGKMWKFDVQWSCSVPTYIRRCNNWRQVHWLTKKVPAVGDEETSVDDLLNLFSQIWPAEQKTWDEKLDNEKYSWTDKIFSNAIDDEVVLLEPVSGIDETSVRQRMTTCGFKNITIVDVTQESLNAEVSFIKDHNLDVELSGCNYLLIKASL

[1] = target: T2, HcPMT1 + HcPMT2 combination (Haemonchus contortus, UniProt A0A2Z1FIB9+U5HK48); assay: Methyltransferase HT activity kit assay, HcPMT1 + HcPMT2 combination; assay type: biochemical; conditions: for IC50: read-out: HcPMT1 + HcPMT2 Activity inhibition IC50, 11 μg/ml each enzyme, 95 μM SAM, 160 μM phosphoethanolamine
T2 sequence (A0A2Z1FIB9 1-349): T1 sequence (A0A2Z1FIB9 1-349)
T2 sequence (U5HK48 3-433): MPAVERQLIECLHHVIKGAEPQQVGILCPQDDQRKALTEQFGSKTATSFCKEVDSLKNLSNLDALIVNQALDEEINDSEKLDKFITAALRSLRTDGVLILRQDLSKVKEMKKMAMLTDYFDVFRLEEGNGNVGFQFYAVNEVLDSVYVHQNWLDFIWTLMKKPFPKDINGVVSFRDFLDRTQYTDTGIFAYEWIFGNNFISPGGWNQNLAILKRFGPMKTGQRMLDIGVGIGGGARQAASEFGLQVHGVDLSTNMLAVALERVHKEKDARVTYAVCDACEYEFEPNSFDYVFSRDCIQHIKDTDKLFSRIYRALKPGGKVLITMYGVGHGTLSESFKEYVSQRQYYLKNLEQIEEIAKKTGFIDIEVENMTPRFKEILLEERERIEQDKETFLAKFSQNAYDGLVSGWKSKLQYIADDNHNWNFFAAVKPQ
In short: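 His-tagged recombinant HcPMT1 and HcPMT2 from E. coli BL21-CodonPlus-DE3-RIL, Ni-affinity purified, dialysed in 5 mM Hepes-KOH pH 7.8 with 0.5 mM DTT. Fluorescent SAM-dependent methyltransferase kit, 11 µg/ml each enzyme, 95 µM SAM, 160 µM phosphoethanolamine. Rising test compound from DMSO stock; DMSO-only reactions as uninhibited. Triplicate, 24 °C, 45 min shaking, then kit positive-control mix 10 min. Isopropanol stop; fluorescence 380ex/520em. % inhibition against uninhibited mean RFU; IC50 by nonlinear regression.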

[2] = system: H. contortus third-stage (L3) larvae; assay: Anthelmintic effect on motility of third-stage larvae in culture; design: species or system Haemonchus contortus; conditions: for anthelmintic effect against larvae: data not shown
In short: (§1)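 Adult females freshly taken from goat abomasum, or L3 larvae Baermann-extracted from 10-day, 21 °C faecal cultures; both PCR-confirmed as H. contortus. 100 worms per dish, in triplicate, in 20 ml RPMI-1640 with 2% glucose and antibiotics, pH 6.8. Rising test-compound concentrations, with DMSO and untreated controls; 37 °C, 5% CO2, 36 h. Worms light-stimulated 5 min at 37 °C. 50 scored per dish as very motile, sluggish or immotile. IC50 from % non-motile by nonlinear regression.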

[3] = system: adult H. contortus female worms; assay: Anthelmintic effect on motility of adult female worms in culture; design: species or system Haemonchus contortus; conditions: for anthelmintic effect against adult worms: all concentrations up to a maximum of 80 μM
In short: as §1

P. falciparum PMT = conditions: previous studies ref Bobenchik et al., 2013; cited from earlier work
P. falciparum = conditions: ref Bobenchik et al., 2013; cited from earlier work
MonoMac6 cells = assay: WST-1 cytotoxicity assay in mammalian cells; assay type: cell-based, human; conditions: read-out: cytotoxic IC50; mammalian monocytic cells, 48 h
In short: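 MonoMac6 cells seeded at 10⁴/well in phenol-red-free RPMI-1640 with 10% FCS, 2.05 mM L-glutamine, nonessential amino acids, OPI supplement and 1% penicillin-streptomycin. Test compound at rising concentrations in triplicate, with DMSO-only controls; 48 h, 37 °C, 5% CO2. WST-1 added, 1 h at 37 °C. Supernatant transferred and formazan read as absorbance at 420 nm.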

[4] = all concentrations up to a maximum of 80 μM

**Q.** Which “inhibitory effect against the activity of HcPMT1 as the sole enzyme” value (HcPMT1) does the source give for `S=C(CSc1ccccc1)Nc1cccc2ccccc12` [NSC-158011, N-naphthalen-1-yl-2-phenylsulfanylethanethioamid] here?
**A.** did not have any significant inhibitory effect; also recorded: had no inhibitory effect

**Q.** And the inhibition at 15 µM ([1]; read-out: maximum inhibition of combined activity of HcPMT1 and HcPMT2)?
**A.** 12%

**Q.** What about the “anthelmintic effect against larvae” value [2, 4] of the same molecule?
**A.** did not show any anthelmintic effect

**Q.** What about the “anthelmintic effect against adult worms” value ([3]; data not shown) of the same molecule?
**A.** did not show any anthelmintic effect

**Q.** What about the “inhibitory effect against catalytic activity of P. falciparum PMT” value (P. falciparum PMT) of the same molecule?
**A.** significant inhibitory effect

**Q.** What about the “antiparasitic activity against P. falciparum” value (P. falciparum) of the same molecule?
**A.** significant antiparasitic activity

**Q.** For `O=C1C=C(NCCc2cc(Br)c(O)c(Br)c2)C(=O)c2ncccc21` [NSC-668394, 5,8-Quinolinedione, 7-[[2-(3,5-dibromo-4-hydroxyphenyl)ethyl]amino]-], which IC50 (HcPMT1) is on record?
**A.** 5.9 ± 0.9 µM

**Q.** And the “concentration with highest inhibitory effect on HcPMT1 and HcPMT2 activity” value [1]?
**A.** 5 µM

**Q.** And the IC50 [1]?
**A.** 2.8 ± 0.6 µM

**Q.** And the “anthelmintic effect against larvae” value ([2]; up to 60 μM)?
**A.** did not show any anthelmintic activity

**Q.** What about the “anthelmintic effect against adult H. contortus” value ([3]; up to 60 μM, data not shown) of the same molecule?
**A.** did not show any anthelmintic activity

**Q.** With `CC(=NNC(=[Se])N1CC2CCC(CC2)C1)c1ccccn1` [NSC-323241, 3-Azabicyclo[3.2.2]nonane-3-carboselenoic acid, [1-(2-pyridinyl)ethylidene]hydrazide] as the molecule, how does the “inhibitory effect against the activity of HcPMT1 as the sole enzyme” value (HcPMT1) read?
**A.** did not have any significant inhibitory effect; also recorded: had no inhibitory effect

**Q.** And the inhibition at 12 µM ([1]; read-out: maximum inhibition rate of combined activity of HcPMT1 and HcPMT2)?
**A.** 21%

**Q.** What about the “anthelmintic effect against larvae” value [2, 4] of the same molecule?
**A.** did not show any anthelmintic effect

**Q.** And the “anthelmintic effect against adult worms” value ([3]; data not shown)?
**A.** did not show any anthelmintic effect

**Q.** And the “inhibitory effect against catalytic activity of P. falciparum PMT” value (P. falciparum PMT)?
**A.** significant inhibitory effect

**Q.** What about the “antiparasitic activity against P. falciparum” value (P. falciparum) of the same molecule?
**A.** significant antiparasitic activity

**Q.** Which results are given for “Hydrazinecarbothioamide, N,N-dipropyl- 2-(2-pyridinemethylene)-, (N,N,S)-copper(II) chloride complex, (SP-4-3)- [NSC-641296]”?
**A.** IC50 (HcPMT1; read-out: HcPMT1 Activity inhibition IC50, HcPMT1 alone, 95 μM SAM, 160 μM phosphoethanolamine): 8.3 ± 1.1 µM; concentration with highest inhibitory effect on HcPMT1 and HcPMT2 activity [1]: 8 µM; IC50 [1]: 5.1 ± 1.8 µM; concentration from which significant decrease in very motile larvae was observed ([2]; 36 h, P < 0.05): 4 µM; cytotoxic IC50 relative to anthelmintic IC50 against larvae ([2]; MonoMac6 IC50 vs larvae IC50): 2 fold; percentage of sluggishly motile larvae relative to very motile ([2]; above 4 μM, 36 h): at least 2.7 fold; percentage of immotile worms relative to very motile worms ([2]; at 22 μM, larvae, 36 h): 4 fold; percentage of sluggishly motile worms relative to very motile ([2]; from 14 μM and above, larvae, 36 h): at least 3 fold; cytotoxic IC50 relative to anthelmintic IC50 against adult worms ([3]; MonoMac6 IC50 vs adult worm IC50): 4 fold; percentage of immotile worms relative to motile worms ([3]; at 8 μM and above, adult worms, 36 h): at least 2 fold; change in number of motile adult worms ([3]; at 8 μM, 36 h): decrease by half; IC50 (MonoMac6 cells): 29 ± 2.1 µM
